Test results: ChEMBL document CHEMBL4813921, “Optimization of WZ4003 as NUAK inhibitors against human colorectal cancer” (Eur J Med Chem, 2021)
Active and inactive are the calls of the source. The rule behind the calls is not given here.

Experiments:
[1] = target: T1, NUAK family SNF1-like kinase 2 (Homo sapiens) (UniProt Q9H093); test: Inhibition of NUAK2 (unknown origin) at 10 uM using CHKtide as substrate in presence of ATP measured after 60 mins by ADP-Glo assay
T1 sequence (whole entry): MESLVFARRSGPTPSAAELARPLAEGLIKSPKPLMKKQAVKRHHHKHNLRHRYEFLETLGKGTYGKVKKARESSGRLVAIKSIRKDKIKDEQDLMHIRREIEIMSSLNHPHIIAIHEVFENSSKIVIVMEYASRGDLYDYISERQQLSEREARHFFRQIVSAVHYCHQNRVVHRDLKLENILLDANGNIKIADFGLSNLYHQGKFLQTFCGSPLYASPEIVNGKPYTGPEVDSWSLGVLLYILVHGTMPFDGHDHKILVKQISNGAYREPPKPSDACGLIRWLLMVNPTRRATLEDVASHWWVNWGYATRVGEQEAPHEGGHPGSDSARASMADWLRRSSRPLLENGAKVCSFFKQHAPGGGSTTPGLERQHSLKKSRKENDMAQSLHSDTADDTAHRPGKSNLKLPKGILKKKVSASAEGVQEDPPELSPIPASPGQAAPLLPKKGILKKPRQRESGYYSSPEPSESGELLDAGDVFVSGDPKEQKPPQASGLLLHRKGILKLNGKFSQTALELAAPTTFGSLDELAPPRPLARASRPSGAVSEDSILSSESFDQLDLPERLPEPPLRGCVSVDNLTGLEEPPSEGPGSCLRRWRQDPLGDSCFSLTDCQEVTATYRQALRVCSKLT

[2] = target: T2, NUAK family SNF1-like kinase 1 (Homo sapiens) (UniProt O60285); test: Inhibition of NUAK1 (unknown origin) at 10 uM using CHKtide as substrate in presence of ATP measured after 60 mins by ADP-Glo assay
T2 sequence (whole entry): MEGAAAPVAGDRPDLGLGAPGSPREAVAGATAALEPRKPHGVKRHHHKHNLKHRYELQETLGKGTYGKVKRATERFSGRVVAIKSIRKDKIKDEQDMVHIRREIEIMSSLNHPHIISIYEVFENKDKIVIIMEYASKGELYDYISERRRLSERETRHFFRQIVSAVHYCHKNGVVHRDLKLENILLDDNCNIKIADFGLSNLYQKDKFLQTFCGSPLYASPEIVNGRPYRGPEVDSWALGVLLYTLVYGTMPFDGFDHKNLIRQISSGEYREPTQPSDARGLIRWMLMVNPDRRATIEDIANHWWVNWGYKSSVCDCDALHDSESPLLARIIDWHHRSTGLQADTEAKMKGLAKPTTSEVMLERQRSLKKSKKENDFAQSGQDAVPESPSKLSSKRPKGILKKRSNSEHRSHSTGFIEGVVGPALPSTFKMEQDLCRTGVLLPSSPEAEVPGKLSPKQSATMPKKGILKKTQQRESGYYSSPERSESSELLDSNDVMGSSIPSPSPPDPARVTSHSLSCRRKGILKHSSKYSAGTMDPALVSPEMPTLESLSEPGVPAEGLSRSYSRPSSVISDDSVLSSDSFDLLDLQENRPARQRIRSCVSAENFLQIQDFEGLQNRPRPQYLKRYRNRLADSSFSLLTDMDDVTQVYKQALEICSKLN

U2OS [3] = test: Antiproliferative activity against human U2OS cells assessed as reduction in cell viability at 10 uM measured after 1 to 5 days by MTT assay; assay type: functional; conditions: time 1-5 day
Method in brief: (§1)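 MTT viability read daily over 1–5 days of exposure to 10 μM compound; mean ± SD, n = 3.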

HCT-116 [4] = test: Induction of apoptosis in human HCT-116 cells assessed as necrotic cells at 10 uM measured after 48 hrs by Annexin V-FITC/PI staining based flow cytometry method (reference value: 2.2%); assay type: functional
HCT-116 [5] = test: Induction of apoptosis in human HCT-116 cells assessed as late apoptotic cells at 10 uM measured after 48 hrs by Annexin V-FITC/PI staining based flow cytometry method (reference value: 1.6%); assay type: functional
SW480 [6] = test: Induction of apoptosis in human SW480 cells assessed as viable cells at 10 uM measured after 48 hrs by Annexin V-FITC/PI staining based flow cytometry method (reference value: 93.2%); assay type: functional; conditions: read-out: Activity
U2OS [7] = test: Induction of apoptosis in human U2OS cells assessed as late apoptotic cells at 10 uM measured after 48 hrs by Annexin V-FITC/PI staining based flow cytometry method (reference value: 1.3%); assay type: functional
U2OS [8] = test: Induction of apoptosis in human U2OS cells assessed as early apoptotic cells at 10 uM measured after 48 hrs by Annexin V-FITC/PI staining based flow cytometry method (reference value: 2.8%); assay type: functional
U2OS [9] = test: Induction of apoptosis in human U2OS cells assessed as necrotic cells at 10 uM measured after 48 hrs by Annexin V-FITC/PI staining based flow cytometry method (reference value: 0.4%); assay type: functional
SW480 [10] = test: Antiproliferative activity against human SW480 cells at 2.5 to 10 uM measured after 48 hrs by EdU staining based assay; assay type: functional, cell-based; conditions: dose 2.5-10 µM
Method in brief: (§2)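 Cells exposed to a range of compound concentrations for 48 h, then EdU click-chemistry staining with DAPI counterstain. Confocal high-content imaging; DAPI-positive nuclei counted as total and EdU-positive as proliferating.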

U2OS [11] = test: Induction of apoptosis in human U2OS cells assessed as viable cells at 10 uM measured after 48 hrs by Annexin V-FITC/PI staining based flow cytometry method (reference value: 95.5%); assay type: functional; conditions: read-out: Activity
SW480 [12] = test: Antiproliferative activity against human SW480 cells assessed as reduction in cell viability at 10 uM measured after 1 to 5 days by MTT assay relative to control; assay type: functional, cell-based; conditions: time 1-5 day; method in brief: as §1
SW480 [13] = test: Induction of apoptosis in human SW480 cells assessed as necrotic cells at 10 uM measured after 48 hrs by Annexin V-FITC/PI staining based flow cytometry method (reference value: 1.4%); assay type: functional
HCT-116 [14] = test: Induction of apoptosis in human HCT-116 cells assessed as early apoptotic cells at 10 uM measured after 48 hrs by Annexin V-FITC/PI staining based flow cytometry method (reference value: 0.8%); assay type: functional
U2OS [15] = test: Antiproliferative activity against human U2OS cells at 2.5 to 10 uM measured after 48 hrs by EdU staining based assay; assay type: functional, cell-based; conditions: dose 2.5-10 µM; method in brief: as §2
HCT-116 [16] = test: Induction of apoptosis in human HCT-116 cells assessed as viable cells at 10 uM measured after 48 hrs by Annexin V-FITC/PI staining based flow cytometry method (reference value: 95.4%); assay type: functional; conditions: read-out: Activity
SW480 [17] = test: Induction of apoptosis in human SW480 cells assessed as late apoptotic cells at 10 uM measured after 48 hrs by Annexin V-FITC/PI staining based flow cytometry method (reference value: 2.8%); assay type: functional
SW480 [18] = test: Induction of apoptosis in human SW480 cells assessed as early apoptotic cells at 10 uM measured after 48 hrs by Annexin V-FITC/PI staining based flow cytometry method (reference value: 2.6%); assay type: functional
HCT-116 [19] = test: Antiproliferative activity against human HCT-116 cells assessed as reduction in cell viability at 10 uM measured after 1 to 5 days by MTT assay relative to control; assay type: functional, cell-based; conditions: time 1-5 day; method in brief: as §1
HCT-116 [20] = test: Antiproliferative activity against human HCT-116 cells at 2.5 to 10 uM measured after 48 hrs by EdU staining based assay; assay type: functional, cell-based; conditions: dose 2.5-10 µM; method in brief: as §2

| inhibition [1] | inhibition [2] | Compound | inhibition at 10 µM (U2OS [3]) [%] | other results |
| --- | --- | --- | --- | --- |
| 8.45% | 65.6% | CCC(=O)Nc1cccc(Oc2nc(Nc3ccc(N4CCOCC4)cc3OC)ncc2Cl)c1 | 9.7 |  |
| inactive | 9.2% | CCC(=O)Nc1cccc(Oc2nc(Nc3ccc(N4CCC(C)CC4)cc3OC)ncc2Cl)c1 | 20.9 |  |
| inactive | 25.8% | CCC(=O)Nc1cccc(Oc2nc(Nc3ccc(N4CCCC4)cc3OC)ncc2Cl)c1 | 18.5 |  |
| inactive | 13.9% | CCC(=O)Nc1cccc(Oc2nc(Nc3ccc(N4CCCCC4)cc3OC)ncc2Cl)c1 | 12.9 |  |
| inactive | 10.8% | CCC(=O)Nc1cccc(Oc2nc(Nc3ccc(N(CC)CC)cc3OC)ncc2Cl)c1 | 8.69 |  |
| inactive | 9.3% | CCCN(CCC)c1ccc(Nc2ncc(Cl)c(Oc3cccc(NC(=O)CC)c3)n2)cc1 | 23.9 |  |
| 84.8% | 85.8% | CCC(=O)Nc1cccc(Oc2nc(Nc3ccc(N4CCN(C)CC4)cc3OC)ncc2Cl)c1 | 47.3 | Activity (HCT-116 [4]): 3.2%; Activity (HCT-116 [5]): 13.7%; viability at 10 µM (SW480 [6]): 94.5%; Activity (U2OS [7]): 2.6%; Activity (U2OS [8]): 6.2%; Activity (U2OS [9]): 0.4%; Activity (SW480 [10]): Active; viability at 10 µM (U2OS [11]): 90.8%; Activity (SW480 [12]): Active; Activity (SW480 [13]): 0.8%; Activity (HCT-116 [14]): 2.9%; Activity (U2OS [15]): Active; viability at 10 µM (HCT-116 [16]): 80.2%; Activity (SW480 [17]): 2.7%; Activity (SW480 [18]): 2%; Activity (HCT-116 [19]): Active; Activity (HCT-116 [20]): Active |
| 24.8% | 13.4% | CCC(=O)Nc1cccc(Oc2nc(Nc3ccc(N4CCC(C)CC4)cc3)ncc2Cl)c1 | 44.2 |  |
| 31.7% | 72.6% | CCC(=O)Nc1cccc(Oc2nc(Nc3ccc(N(C)C)cc3)ncc2Cl)c1 | 60.3 |  |
| 69.1% | 71.5% | CCC(=O)Nc1cccc(Oc2nc(Nc3ccc(N4CCN(C)CC4)cc3Cl)ncc2Cl)c1 | 34.8 |  |
| inactive | inactive | CCCN(CCC)c1ccc(Nc2ncc(Cl)c(Oc3cccc(NC(=O)CC)c3)n2)c(OC)c1 | 33.8 |  |
| inactive | inactive | CCC(=O)Nc1cccc(Oc2nc(Nc3ccc(N4CCCC4)cc3)ncc2Cl)c1 | 38.5 |  |
| 53.4% | 86.5% | CCC(=O)Nc1cccc(Oc2nc(Nc3ccc(N4CCC(OC)CC4)cc3)ncc2Cl)c1 | 48.7 |  |
| 21.2% | 54.4% | CCC(=O)Nc1cccc(Oc2nc(Nc3ccc(N(CC)CC)cc3)ncc2Cl)c1 | 38.8 |  |
| 48.8% | 85.6% | CCC(=O)Nc1cccc(Oc2ccnc(Nc3ccc(N4CCN(C)CC4)cc3)n2)c1 | 24 |  |
| 72.3% | 86% | CCC(=O)Nc1cccc(Oc2nc(Nc3ccc(N4CCCCC4)cc3)ncc2Cl)c1 | 48.4 |  |
| inactive | 5.08% | CCC(=O)Nc1cccc(Oc2nc(Nc3ccc(N4CCC(OC)CC4)cc3OC)ncc2Cl)c1 | 10.8 |  |
| 43.5% | 70.9% | CCC(=O)Nc1cccc(Oc2nc(Nc3ccc(N4CCOCC4)cc3)ncc2Cl)c1 | 61.3 |  |
| 15% | 80.6% | CCC(=O)Nc1cccc(Oc2nc(Nc3ccc(N(C)C)cc3OC)ncc2Cl)c1 | 4.83 |  |
| 15.6% | 78.3% | Cc1nc(Nc2cnn(C3CCNCC3)c2)nc2c1N(C)C(=O)c1cc3ccccc3cc1N2C | 38.6 |  |
